Laboratory results published in ChEMBL document CHEMBL1126723, “Inhibition and inactivation of presynaptic cholinergic markers using redox-reactive choline analogs” (J Med Chem, 1993).

Legend:
[1] = molecular target: T1, Sodium-dependent serotonin transporter (Rattus norvegicus, UniProt P31652); test: Inhibition constant of high-affinity 5-HT uptake
In short: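 Rat forebrain crude synaptosomes took up [3H]serotonin (0.727 Ci/mmol) for 3 min at 30 °C, with and without inhibitor, as for the choline assay. IC50 came from nonlinear regression or Hill plots over 5–10 inhibitor concentrations. Ki was derived with Cheng-Prusoff, using the serotonin transport Km measured over 10 nM to […] substrate.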

Rattus norvegicus [2] = organism: Rattus norvegicus; test: Michaelis-Menten constant was reported for high affinity transport of choline; assay type: functional
In short: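 Rat forebrain crude synaptosome aliquots (0.27–0.3 mg protein) were equilibrated at 30 °C. [3H]choline was added at 10 nM to 10 μM and uptake run 3 min, within the linear range. Parallel 0 °C incubations corrected for nonspecific binding and diffusion. Reactions were stopped by ice cooling, centrifuged at 800g, and the pellets washed with ice-cold KRB.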

Rattus norvegicus [3] = organism: Rattus norvegicus; test: (§1) Inhibition of high affinity dopamine uptake at concentration of 1 uM; assay type: functional
[4] = molecular target: T1, Sodium-dependent serotonin transporter; test: Inhibition of high affinity 5-HT uptake at concentration of 1 uM; assay type: functional
[5] = molecular target: T2, Sodium-dependent dopamine transporter (Rattus norvegicus, UniProt P23977); test: Inhibition constant of high-affinity dopamine uptake
In short: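 Crude synaptosomes from adult male Long-Evans rat forebrain (Gray–Whittaker method) were incubated with [3H]dopamine (0.72 Ci/mmol) for 3 min at 30 °C alongside 0 °C blanks, with inhibitor at 5–10 concentrations between 10 µM and 10 mM. Uptake was stopped on ice and pellets were washed in KRB. IC50 came from regression or Hill plots, and Ki from Cheng–Prusoff using dopamine Km 1.4 µM.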

[6] = molecular target: T2, Sodium-dependent dopamine transporter; test: as §1; assay type: functional
[7] = substrate: C[N+](C)(C)CC(O)c1ccc(O)c(O)c1
[8] = substrate: C[N+](C)(C)CC(O)c1ccc(O)c(O)c1; remark: listed apart in the source
[9] = substrate: C[N+](C)(C)CC(O)c1ccc(O)c(O)c1; remark: listed apart in the source
[10] = substrate: C[N+](C)(C)CC(O)c1ccc(O)c(O)c1; remark: listed apart in the source
[11] = substrate: C[N+](C)(C)CC(O)c1ccc(O)c(O)c1; remark: listed apart in the source
[12] = substrate: C[N+](C)(C)CC(O)c1ccc(O)c(O)c1; remark: listed apart in the source

C[N+](C)(C)c1cccc(O)c1O
Ki [1]: 90 µM | Km (Rattus norvegicus [2]): 1000 µM | IC50 (Rattus norvegicus [3]): 196 µM | IC50 [4]: 213 µM

C[N+](C)(C)CC(O)c1ccc(O)c(O)c1 (centres undefined) [CATECHOLINE]
Ki [1]: 390 µM | Ki [5]: 530 µM | IC50 [6]: 949 µM | IC50 [4]: 3600 µM

B1: Sodium-dependent dopamine transporter (Rattus norvegicus), P23977 (protein)
chain: MSKSKCSVGPMSSVVAPAKESNAVGPREVELILVKEQNGVQLTNSTLINPPQTPVEAQERETWSKKIDFLLSVIGFAVDLANVWRFPYLCYKNGGGAFLVPYLLFMVIAGMPLFYMELALGQFNREGAAGVWKICPVLKGVGFTVILISFYVGFFYNVIIAWALHYFFSSFTMDLPWIHCNNTWNSPNCSDAHASNSSDGLGLNDTFGTTPAAEYFERGVLHLHQSRGIDDLGPPRWQLTACLVLVIVLLYFSLWKGVKTSGKVVWITATMPYVVLTALLLRGVTLPGAMDGIRAYLSVDFYRLCEASVWIDAATQVCFSLGVGFGVLIAFSSYNKFTNNCYRDAIITTSINSLTSFSSGFVVFSFLGYMAQKHNVPIRDVATDGPGLIFIIYPEAIATLPLSSAWAAVFFLMLLTLGIDSAMGGMESVITGLVDEFQLLHRHRELFTLGIVLATFLLSLFCVTNGGIYVFTLLDHFAAGTSILFGVLIEAIGVAWFYGVQQFSDDIKQMTGQRPNLYWRLCWKLVSPCFLLYVVVVSIVTFRPPHYGAYIFPDWANALGWIIATSSMAMVPIYATYKFCSLPGSFREKLAYAITPEKDHQLVDRGEVRQFTLRHWLLL
Vmax (pM min-1 mg-1) [7]: 53 | Km [8]: 1400 µM

B2: Sodium-dependent serotonin transporter (Rattus norvegicus), P31652 (protein)
chain: METTPLNSQKVLSECKDREDCQENGVLQKGVPTTADRAEPSQISNGYSAVPSTSAGDEASHSIPAATTTLVAEIRQGERETWGKKMDFLLSVIGYAVDLGNIWRFPYICYQNGGGAFLLPYTIMAIFGGIPLFYMELALGQYHRNGCISIWRKICPIFKGIGYAICIIAFYIASYYNTIIAWALYYLISSLTDRLPWTSCTNSWNTGNCTNYFAQDNITWTLHSTSPAEEFYLRHVLQIHQSKGLQDLGTISWQLTLCIVLIFTVIYFSIWKGVKTSGKVVWVTATFPYIVLSVLLVRGATLPGAWRGVVFYLKPNWQKLLETGVWVDAAAQIFFSLGPGFGVLLAFASYNKFNNNCYQDALVTSVVNCMTSFVSGFVIFTVLGYMAEMRNEDVSEVAKDAGPSLLFITYAEAIANMPASTFFAIIFFLMLITLGLDSTFAGLEGVITAVLDEFPHIWAKRREWFVLIVVITCVLGSLLTLTSGGAYVVTLLEEYATGPAVLTVALIEAVAVSWFYGITQFCSDVKEMLGFSPGWFWRICWVAISPLFLLFIICSFLMSPPQLRLFQYNYPHWSIVLGYCIGMSSVICIPTYIIYRLISTPGTLKERIIKSITPETPTEIPCGDIRMNAV
Vmax (pM min-1 mg-1) [9]: 23 | Km [10]: 150 µM

B3: Sodium- and chloride-dependent creatine transporter 1 (Rattus norvegicus), P28570 (protein)
chain: MAKKSAENGIYSVSGDEKKGPLIVSGPDGAPSKGDGPAGLGAPSSRLAVPPRETWTRQMDFIMSCVGFAVGLGNVWRFPYLCYKNGGGVFLIPYVLIALVGGIPIFFLEISLGQFMKAGSINVWNICPLFKGLGYASMVIVFYCNTYYIMVLAWGFYYLVKSFTTTLPWATCGHTWNTPDCVEIFRHEDCANASLANLTCDQLADRRSPVIEFWENKVLRLSTGLEVPGALNWEVTLCLLACWVLVYFCVWKGVKSTGKIVYFTATFPYVVLVVLLVRGVLLPGALDGIIYYLKPDWSKLGSPQVWIDAGTQIFFSYAIGLGALTALGSYNRFNNNCYKDAIILALINSGTSFFAGFVVFSILGFMATEQGVHISKVAESGPGLAFIAYPRAVTLMPVAPLWAALFFFMLLLLGLDSQFVGVEGFITGLLDLLPASYYFRFQREISVALCCALCFVIDLSMVTDGGMYVFQLFDYYSASGTTLLWQAFWECVVVAWVYGADRFMDDIACMIGYRPCPWMKWCWSFFTPLVCMGIFIFNVVYYKPLVYNNTYVYPWWGEAMGWAFALSSMLCVPLHLLGCLLRAKGTMAERWQHLTQPIWGLHHLEYRAQDADVRGLTTLTPVSESSKVVVVESVM
Km [11]: 2040 µM | Vmax (pM min-1 mg-1) [12]: 22
